Published values collected from several papers.
Compare with care: the assays were run in different laboratories.
Target: Tyrosine-protein kinase Fer (FER, Homo sapiens, UniProt P16591)

SMILES | assay | conditions | endpoint | value
COc1cc2ncnc(Nc3ccc(Oc4ccccc4)c(C)c3C)c2cc1OC | enzyme activity, inhibitor | 1 µM | inhibition | 18%
C[C@@H]1CN(c2cc(-c3n[nH]c4ccc(OC5(C)CC5)cc34)ncn2)C[C@H](C)O1 | cell-free assay, competition with immobilised ligand | 0.1 µM | remaining binding | 86%
CCN(CC)CCNC(=O)c1c(C)[nH]c(/C=C2\C(=O)Nc3ccc(F)cc32)c1C | enzyme activity, inhibitor | 0.3 µM | inhibition | -42%
Cc1ccc(NC(=O)c2ccc(C)c(C(F)(F)F)c2)cc1C#Cc1nn(C2CCC(O)CC2)c2ncnc(N)c12 (stereo not shown) | cell-free assay | 10 µM | remaining signal | 67%
CC(=O)N1CCC(c2ccc(C(=O)NC3=NCCN3)cc2C(F)(F)F)CC1 | cell-free assay, competition with immobilised ligand | 1 µM | remaining binding | 93%
c1nc2c(Nc3ccc4c(c3)OCCO4)nc(Nc3ccc4c(c3)OCCO4)nc2[nH]1 | enzyme activity, inhibitor | 10 µM | activity vs control | 5.7%
CNc1cccc2cc(C(=O)Nc3ccc(C(=O)O)cc3)c(=O)[nH]c12 | enzyme activity, inhibitor | 10 µM | inhibition | 1.6%
CC(C)(C)c1nc2c(s1)c1nc(N)ncc1c1ccc(NS(=O)(=O)c3c(F)cccc3F)c(F)c12 | enzyme activity, inhibitor, radiometric | 1 µM | remaining activity | 111%
COc1cc2ncnc(Nc3ccc(F)c(Cl)c3)c2cc1OCCCN1CCOCC1 | cell-free assay | 0.5 µM | remaining signal | 94.1%
Cc1ccc(Nc2nccc(N(C)c3ccc4c(C)n(C)nc4c3)n2)cc1S(N)(=O)=O | enzyme activity, inhibitor | 10 µM | inhibition | 71%
COc1cc2nccc(Oc3ccc(NC(=O)c4c5n(n(-c6ccc(F)cc6)c4=O)CCCC5)cc3)c2cc1OC | enzyme activity, inhibitor | 0.1 µM | inhibition | -14%
O=C1NC(=O)c2cc(Nc3ccc(F)cc3)c(Nc3ccc(F)cc3)cc21 | cell-free assay | 0.5 µM | remaining signal | 96.4%
CN(C)C(=O)Cn1cc(-c2nc(C3(c4ccc(-c5cnc(N)nc5)cc4)CC3)no2)cn1 | cell-free assay, competition with immobilised ligand | 1 µM | remaining binding | 79%
O=C(Nc1cnn(-c2csc(C(=O)NC3COC3)c2)c1)Nc1ccccc1Cl | enzyme activity, inhibitor | 5 µM | remaining activity | 101%
COc1cc2c(N3CCN(C(=O)Nc4ccc(OC(C)C)cc4)CC3)ncnc2cc1OCCCN1CCCCC1 | cell-free assay | 0.5 µM | remaining signal | 104%
CN1CC(Oc2cnc(C#N)cc2-c2ccn3nc(NC(=O)C4CC4)cc3c2)C1 | enzyme activity, inhibitor | 1 µM | inhibition | 1%

SMILES | assay | conditions | endpoint | value
O=c1cc(-c2cccc3c2Sc2ccccc2S3)oc(N2CCOCC2)c1 | enzyme activity, inhibitor | 0.5 µM | remaining activity | 103%
CCCOc1ccc(OC)c(F)c1C(=O)c1ccc(C(=O)N[C@@H]2CNC[C@H]2NC(=O)c2ccc3[nH]ncc3c2)cc1 | enzyme activity, inhibitor | 10 µM | remaining activity | 105%
O=C(O)[C@@H]1[C@@H](Cn2nnc3ccccc3c2=O)CC[C@H]1C(=O)c1ccc(OCCC2CCOCC2)cc1 | cell-free assay, competition with immobilised ligand | 1 µM | remaining binding | 87%
CNC(=O)c1cc(Oc2ccc(NC(=O)Nc3ccc(Cl)c(C(F)(F)F)c3)cc2)ccn1 | enzyme activity, inhibitor | 0.3 µM | inhibition | -8%
CCCCN(CCCC)C(=O)CN1C[C@H](c2cc(OC)c3c(c2)OCO3)[C@@H](C(=O)O)[C@@H]1CC(C)(C)CCC | cell-free assay, competition with immobilised ligand | 1 µM | remaining binding | 100%
O=C1Nc2ccc(Cl)cc2C1=Cc1cc(Cl)c(O)c(Cl)c1 | cell-free assay | 0.5 µM | remaining signal | 92.1%
Cc1cnc(NC2CCOCC2)nc1-n1cnc(C(=O)NC(CN)c2cc(F)cc(Cl)c2)c1 (stereo not shown) | enzyme activity, inhibitor, radiometric | 1 µM | remaining activity | 104%
C[C@@H](c1cccc(C#N)c1)n1cc(Cl)cc(C(N)=O)c1=N | cell-free assay, competition with immobilised ligand | 1 µM | remaining binding | 100%
CCN(CC)CCNC(=O)c1c(C)[nH]c(/C=C2\C(=O)Nc3ccc(Cl)cc32)c1C | enzyme activity, inhibitor | 0.5 µM | remaining activity | 17.7%
Cc1sc(C(=O)NC2COC2)cc1-n1cc(NC(=O)Nc2c(F)cccc2Cl)cn1 | enzyme activity, inhibitor | 10 µM | remaining activity | 90%
CCCS(=O)(=O)Nc1ccc(F)c(C(=O)c2c[nH]c3ncc(-c4ccc(Cl)cc4)cc23)c1F | enzyme activity, inhibitor | 1 µM | inhibition | < 10%
N#CCCc1ccc2c(c1)-c1[nH]c3ccc([N+](=O)[O-])cc3c1CC(=O)N2 | cell-free assay | 0.5 µM | remaining signal | 72.7%
Nc1cnc(N2CCc3cc(S(=O)(=O)Nc4c(F)cc(Cl)cc4F)cc(N4CCCC4=O)c32)nc1 | cell-free assay, competition with immobilised ligand | 1 µM | remaining binding | 100%
Cc1ccc(NC(=O)c2ccc(CN3CCN(C)CC3)cc2)cc1Nc1nc(-c2cccnc2)cs1 | cell-free assay | 0.5 µM | remaining signal | 97.6%
COc1cccc(CNC(=O)c2nc3scc(COCc4ccc(C(=O)O)cc4)c3c(=O)[nH]2)c1 | cell-free assay, competition with immobilised ligand | 1 µM | remaining binding | 100%
